Screening results from PubChem.
SENP7 block = SENP7 protease inhibition. inhibition, % at 5 µM. AID 434973. Q9BQF6. 330,000 tested, 1.5% active. recombinant SENP7, Z-RLRGG-aminoluciferin luminescence, 40 min;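 active means inhibition above about 50% at the single test dose, limit read from the data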;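 further: plate controls were DMSO with enzyme for no effect and no enzyme buffer wells for full effect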
SENP1 FRET inh = blocks the human SENP1 SUMO protease catalytic domain. Q9P0U3. recombinant SENP1 catalytic domain, CyPet-SUMO1-YPet FRET cleavage. inhibition, % at 10 µM. 360,000 tested, 0.21% active;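 active means inhibition at least 30% at 10 µM, raw YFP signal under a set limit, fluorescence ratio 0.5 to 1.5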;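 further: 0% = enzyme with DMSO and 100% = no enzyme wells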
Target sequence (Q9P0U3 419-644 limits assumed): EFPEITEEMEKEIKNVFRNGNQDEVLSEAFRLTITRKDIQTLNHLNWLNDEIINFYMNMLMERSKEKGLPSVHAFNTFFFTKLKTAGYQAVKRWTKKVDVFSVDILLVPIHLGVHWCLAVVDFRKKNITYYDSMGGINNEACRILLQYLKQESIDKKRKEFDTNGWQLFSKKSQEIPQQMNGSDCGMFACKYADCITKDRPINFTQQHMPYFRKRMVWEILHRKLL
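Assay system – human recombinant His6-tagged SENP1 catalytic domain enzyme · Input – SENP1 enzyme, 20 pM final · Buffer or medium – Tris pH 8 buffer plus EDTA, NaCl, BME, BSA, NP40, catalase · Schedule – 50 min reaction at room temperature · Technique – FRET read of cyan and yellow fluorescence · Control set – no-enzyme wells low, DMSO-plus-enzyme wells high control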
SENP6 inh = inhibitors of human SENP6 protease; Q9GZR1; Recombinant SENP6 catalytic domain, aminoluciferin luminescence; inhibition, % at 10 µM; 330,000 tested, 1.8% active;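 active means inhibition above about 50% at the single tested dose, limit read from the data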;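 further: plate controls were DMSO wells with enzyme for no effect and DMSO wells lacking enzyme for full effect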
SENP8 block-1 = inhibitors of human SENP8 protease | purified SENP8, Z-RLRGG-aminoluciferin cleavage, luminescence | inhibition, % at 10 µM | 330,000 tested, 1.2% active | AID 2540; in the data active means inhibition above about 50%
Target sequence (Q96LD8 whole entry, looked up): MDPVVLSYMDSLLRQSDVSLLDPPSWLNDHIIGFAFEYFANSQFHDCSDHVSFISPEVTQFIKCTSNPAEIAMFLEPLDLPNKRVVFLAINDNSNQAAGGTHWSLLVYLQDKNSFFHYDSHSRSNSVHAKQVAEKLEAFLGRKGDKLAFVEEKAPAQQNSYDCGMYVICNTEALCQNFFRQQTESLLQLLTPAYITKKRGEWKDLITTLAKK
SENP8 block-2 = SENP8 (human) protease inhibition; inhibition, % at 20 µM; recombinant SENP8, Nedd8 substrate fluorescence; Q96LD8; 360,000 tested, 0.64% active; in the data active means inhibition mostly above about 40%, no sharp cut-off; inactive means mostly below about 27%
* marks the source's active call; other numbers are inactive results; i = inactive; . = no result given. Rows were chosen to be rich in hits. Some 2.5% of all compounds tested hit in one or more screens of this group.

SMILES | SENP7 block | SENP1 FRET inh | SENP6 inh | SENP8 block-1 | SENP8 block-2
COc1ccc(-c2nc3ccccn3c2C=O)cc1 | 55.4* | -2.0 | 62.2* | 47.5 | -8.1
COc1cccc(N2CC(C(=O)Nc3nnc(SCCN4CCOCC4)s3)CC2=O)c1 (stereo not given) | -5.6 | -1.8 | -4.9 | 2.0 | -7.5
Cc1c(NC(=S)N/N=C/c2ccc([N+](=O)[O-])cc2O)c(=O)n(-c2ccccc2)n1C | -3.9 | 1.5 | 0.5 | 2.3 | 40.1*
CCOC(=O)CN1C(=O)S/C(=C/c2ccc(C)o2)C1=O | -2.7 | -2.6 | 11.7 | 3.6 | 16.1
O=C(COC(=O)c1c(F)cccc1F)NC(=O)NCc1ccccc1 | . | 2.1 | . | . | 2.7
CCSc1nsc(NC(=O)Nc2ccccc2Cl)n1 | . | 1.4 | . | . | 4.3
CCOCCCNc1nc(C)nc2c1nnn2Cc1c(F)cccc1Cl | 4.1 | 1.2 | -11.4 | 6.7 | 13.7
O=C(Nc1ccccc1[N+](=O)[O-])C1COc2ccccc2O1 (stereo not given) | 17.3 | 1.4 | 36.7 | 17.4 | 21.5
CCC(COC(=O)c1ccccc1)Oc1cc(NCc2ccccc2)c2ncn(C(C)C)c2c1 (stereo not given) | -0.1 | -30.3 | -9.3 | -5.5 | 43.9*
CCOc1cccc(CNc2ccc(O)cc2)c1OCc1ccccc1Cl | 55.2* | 14.1 | 28.0 | 9.0 | 30.4
S=C(Nc1ccccc1)N1CCc2ccccc21 | 9.7 | 2.4 | -10.6 | -15.2 | 19.6
Cc1cccc2cc(-c3ccccc3)c(-c3ccccc3)c[n+]12 | . | 1.8 | . | . | -39.6
O=C1c2ccccc2-c2c1nc1c([n+]2[O-])CCCC1 | 8.6 | 1.3 | -0.8 | -1.8 | 41.5*
Cc1cc(=O)[nH]c(-c2ccc(C(F)(F)F)cc2)n1 | -2.5 | -1.4 | 2.8 | -1.5 | 5.8
N=C1CCC(=N)c2c1c(O)c1ccccc1c2O | 23.9 | -17.4 | 63.3* | 39.2 | 88.7*
CC(=O)c1cccc(NC(=O)C(=O)Nc2cccc3ccccc23)c1 | 35.0 | 0.2 | 2.0 | -1.6 | 7.2
COc1ccc(C(=O)CSc2ccc(-c3ccccc3)nn2)cc1 | -1.6 | 1.6 | 4.1 | -0.3 | 6.2
COc1ccc(C)c2sc(=NC(=O)c3ccc(C(C)=O)cc3)n(C)c12 | 97.2* | -15.3 | 89.0* | 81.6* | -305.3
COc1cc(/C=C2\SC(=S)N(NC(=O)c3cccnc3)C2=O)ccc1O | 6.4 | 48.9* | -17.9 | -3.3 | 30.1
COc1ccc(C2CC(=O)c3cnc(N4CCc5ccccc54)nc3C2)cc1OC (stereo not given) | 11.5 | . | -9.2 | -4.4 | .
Cc1[nH]n(-c2ccccc2)c(=O)c1C(c1ccc(O)c([N+](=O)[O-])c1)c1c(C)[nH]n(-c2ccccc2)c1=O | 40.4 | 1.8 | 50.6* | 15.1 | 79.6*
CC(C)(C)c1ccc(-c2ccc3c(c2)S(=O)(=O)c2ccccc2C3=O)cc1 | 7.4 | -0.6 | -3.4 | -13.8 | -26.6
COc1ccc(Br)cc1/C=N/Nc1cccc(C(=O)O)c1 | 8.0 | -14.2 | 4.5 | -4.9 | -40.3
Cc1ccc(C)c2[nH]c(=O)c(C(c3nnnn3Cc3ccccc3)N3CCc4ccccc4C3)cc12 (stereo not given) | 45.8 | -35.4 | 65.8* | 34.3 | -31.7
O=C(O)c1cccc(COc2ccccc2Cl)c1 | 4.5 | 1.1 | 98.8* | 98.0* | 4.7
SMILES | SENP7 block | SENP1 FRET inh | SENP6 inh | SENP8 block-1 | SENP8 block-2
O=C(NN1C(=O)/C(=C\c2ccc(O)c([N+](=O)[O-])c2)SC1=S)c1ccccc1Cl | 2.5 | 33.2* | -11.0 | -8.7 | 67.7*
CSCCC(NC(=O)c1ccc([N+](=O)[O-])cc1Cl)C(=O)OC1CCCCC1=O (stereo not given) | -6.9 | -1.1 | -16.9 | -2.5 | 6.5
O=C(CN1CCN(c2ccc(O)cc2)CC1)NC(=O)NCc1ccco1 | -0.6 | 1.1 | -4.5 | -1.5 | 37.8
COc1ccc2c(c1OC)C(=O)N(c1ccc(C)cc1)C2 | 4.1 | 3.2 | -38.1 | -8.1 | -24.5
O=C(Nc1nccs1)c1cc2c(s1)-c1ccccc1OC2 | 15.9 | -95.0 | -10.3 | -15.7 | -430.6
O=C(Nc1cc(C(=O)N2CCCC2)ccc1N1CCCC1)c1ccccc1F | -1.3 | -3.2 | 13.0 | 1.4 | 5.5
Cc1nn(-c2ccccc2)c(Cl)c1/C=C/C(=O)c1ccccc1 | 3.7 | 7.1 | -3.2 | -14.0 | 42.2*
NC(=O)C1CCN(C2=C(NS(=O)(=O)c3ccc(Br)cc3)C(=O)c3ccccc3C2=O)CC1 | 33.6 | 0.5 | 41.5 | 19.1 | 41.0*
